Data: ChEMBL document CHEMBL3627612, “Hirsutinolide Series Inhibit Stat3 Activity, Alter GCN1, MAP1B, Hsp105, G6PD, Vimentin, TrxR1, and Importin α-2 Expression, and Induce Antitumor Effects against Human Glioma” (J Med Chem, 2015)
pIC50: −log10 of the molar value. Calls of active or inactive are those of the source. No cut-off for these calls is given here.

How the values were obtained:
[1] = molecular target: Mitogen-activated protein kinase 1 and 3 (ERK2 and ERK1) (Mus musculus) (UniProt P63085+Q63844); test: Modulation of EGF-induced Erk1/2 phosphorylation in mouse NIH3T3 cells expressing human EGFR at 5 uM preincubated for 3 hrs followed by stimulation with 1 ug/ml EGF for 12 mins by immunoblot analysis; type: cell-based
Sequence of Mitogen-activated protein kinase 1 and 3 (ERK2 and ERK1) (Mus musculus) (P63085 whole entry, looked up): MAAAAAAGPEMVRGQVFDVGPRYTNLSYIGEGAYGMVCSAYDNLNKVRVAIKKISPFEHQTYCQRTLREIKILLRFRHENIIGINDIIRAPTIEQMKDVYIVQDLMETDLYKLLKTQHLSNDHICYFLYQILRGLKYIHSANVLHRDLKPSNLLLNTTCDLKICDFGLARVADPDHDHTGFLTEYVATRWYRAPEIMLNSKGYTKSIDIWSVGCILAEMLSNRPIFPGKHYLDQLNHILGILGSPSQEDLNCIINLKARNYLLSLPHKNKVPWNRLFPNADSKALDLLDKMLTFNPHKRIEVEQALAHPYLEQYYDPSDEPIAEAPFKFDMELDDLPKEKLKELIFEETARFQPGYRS
Sequence of Mitogen-activated protein kinase 1 and 3 (ERK2 and ERK1) (Mus musculus) (Q63844 whole entry, looked up): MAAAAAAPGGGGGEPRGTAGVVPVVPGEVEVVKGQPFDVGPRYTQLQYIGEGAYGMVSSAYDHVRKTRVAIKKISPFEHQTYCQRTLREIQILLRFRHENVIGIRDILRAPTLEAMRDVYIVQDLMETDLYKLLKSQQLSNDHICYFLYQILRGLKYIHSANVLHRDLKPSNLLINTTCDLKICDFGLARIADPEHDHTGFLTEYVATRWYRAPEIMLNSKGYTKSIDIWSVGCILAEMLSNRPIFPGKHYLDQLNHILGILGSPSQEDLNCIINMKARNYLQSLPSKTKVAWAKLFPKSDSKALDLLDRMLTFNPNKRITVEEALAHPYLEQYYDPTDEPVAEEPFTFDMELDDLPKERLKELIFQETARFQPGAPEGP
In short: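 NIH3T3/hEGFR fibroblasts pretreated with or without 5 μM compound for 3 h, then stimulated with 1 μg/ml EGF for 12 min. Whole-cell lysates of equal total protein immunoblotted for phospho and total Stat3, Stat1, Stat5, Erk1/2. Controls were 0.025% DMSO-treated cells. Representative of 2–4 independent determinations.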

U-251 [2] = test: Inhibition of cell migration in human U251MG cells at 5 uM after 19 hrs by wound healing assay; type: functional, cell-based
In short: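 Scratch assay: sub-confluent U251MG monolayers wounded with pipette tips, treated once with 0–5 μM compound or DMSO, allowed to migrate into the denuded area over 19 h. Imaged at 10× on an inverted microscope.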

Glioma cell [3] = test: Effect on cell morphology in human Glioma (G22) patient derived xenograft cells assessed as cell disaggregation of spheroids at 5 uM for 24 hrs measured after 48 to 96 hrs by inverted fluorescence microscope analysis in presence of matrigel; type: functional
In short: (§1)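 G22 patient-derived xenograft glioma cells seeded at 1,000 cells/well in ultra-low-binding round-bottom wells, grown 48 h into 3D spheroids, then treated once with 5 μM compound or DMSO; matrigel added after 24 h. Spheroids imaged at 5× magnification on an inverted fluorescence microscope every 24 h for up to 120 h.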

[4] = molecular target: T1, Signal transducer and activator of transcription 3 (Homo sapiens, UniProt P40763); test: Inhibition of Stat3 dimer DNA binding activity in human U251MG cells nuclear extract at 5 uM after 0.5 to 24 hrs by EMSA using radiolabeled probe hSIE; type: cell-based; details: U-251
T1 sequence (P40763 whole entry): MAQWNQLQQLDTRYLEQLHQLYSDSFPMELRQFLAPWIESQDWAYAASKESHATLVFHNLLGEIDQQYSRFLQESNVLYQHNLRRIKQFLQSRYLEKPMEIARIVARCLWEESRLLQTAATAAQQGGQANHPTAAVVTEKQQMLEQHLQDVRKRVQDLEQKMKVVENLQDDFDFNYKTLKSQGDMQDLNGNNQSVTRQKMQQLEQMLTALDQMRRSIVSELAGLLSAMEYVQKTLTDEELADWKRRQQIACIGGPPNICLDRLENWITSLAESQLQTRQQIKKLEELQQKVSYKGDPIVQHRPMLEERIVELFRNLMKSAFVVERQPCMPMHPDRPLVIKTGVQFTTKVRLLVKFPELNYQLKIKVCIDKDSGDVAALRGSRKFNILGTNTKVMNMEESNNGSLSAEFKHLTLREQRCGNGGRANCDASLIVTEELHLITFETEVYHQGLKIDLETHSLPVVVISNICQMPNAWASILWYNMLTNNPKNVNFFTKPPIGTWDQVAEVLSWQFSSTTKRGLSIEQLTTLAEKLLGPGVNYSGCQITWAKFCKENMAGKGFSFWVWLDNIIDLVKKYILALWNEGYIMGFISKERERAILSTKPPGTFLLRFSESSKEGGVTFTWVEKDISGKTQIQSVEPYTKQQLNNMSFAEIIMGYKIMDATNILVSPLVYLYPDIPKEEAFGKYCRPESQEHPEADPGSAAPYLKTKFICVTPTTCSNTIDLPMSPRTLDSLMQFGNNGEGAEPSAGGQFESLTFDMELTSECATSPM
In short: (§2)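 Sub-confluent U251MG or U373MG cells treated with compound (5 μM for 0–24 h, or 0–5 μM for 1.5 h). Stat3:DNA bands scanned, quantified and plotted against concentration to derive IC50. Controls were 0.025% DMSO.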

U-251 [5] = test: Effect on PTP1B expression in human U251MG cells at 5 uM after 0.5 to 24 hrs by immunoblot analysis; type: functional, cell-based
In short: (§3)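 U251MG cells treated with 5 μM compound for 0–24 h; whole-cell lysates of equal total protein immunoblotted. Controls were 0.025% DMSO-treated cells. Representative of 2–4 independent determinations.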

[6] = Antiproliferative activity against human U251MG cells at 5 uM for 72 hrs by cyquant assay; type: functional; details: U-251, 72 h
In short: (§4)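 CyQuant proliferation assay after 72 h compound exposure of cultured cells; relative viability normalized to DMSO-treated control; IC50 values derived. Glioma lines grown in RPMI or DMEM with 10% FBS and 1% nonessential amino acids.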

[7] = molecular target: T2, Signal transducer and activator of transcription 1 (Mus musculus) (UniProt P42225); test: Inhibition of Stat1 dimer DNA binding activity in EGF-stimulated mouse NIH3T3 nuclear extract expressing human EGFR at 5 uM preincubated for 30 mins followed by addition of radiolabeled probe hSIE for 30 mins by EMSA
T2 sequence (whole entry): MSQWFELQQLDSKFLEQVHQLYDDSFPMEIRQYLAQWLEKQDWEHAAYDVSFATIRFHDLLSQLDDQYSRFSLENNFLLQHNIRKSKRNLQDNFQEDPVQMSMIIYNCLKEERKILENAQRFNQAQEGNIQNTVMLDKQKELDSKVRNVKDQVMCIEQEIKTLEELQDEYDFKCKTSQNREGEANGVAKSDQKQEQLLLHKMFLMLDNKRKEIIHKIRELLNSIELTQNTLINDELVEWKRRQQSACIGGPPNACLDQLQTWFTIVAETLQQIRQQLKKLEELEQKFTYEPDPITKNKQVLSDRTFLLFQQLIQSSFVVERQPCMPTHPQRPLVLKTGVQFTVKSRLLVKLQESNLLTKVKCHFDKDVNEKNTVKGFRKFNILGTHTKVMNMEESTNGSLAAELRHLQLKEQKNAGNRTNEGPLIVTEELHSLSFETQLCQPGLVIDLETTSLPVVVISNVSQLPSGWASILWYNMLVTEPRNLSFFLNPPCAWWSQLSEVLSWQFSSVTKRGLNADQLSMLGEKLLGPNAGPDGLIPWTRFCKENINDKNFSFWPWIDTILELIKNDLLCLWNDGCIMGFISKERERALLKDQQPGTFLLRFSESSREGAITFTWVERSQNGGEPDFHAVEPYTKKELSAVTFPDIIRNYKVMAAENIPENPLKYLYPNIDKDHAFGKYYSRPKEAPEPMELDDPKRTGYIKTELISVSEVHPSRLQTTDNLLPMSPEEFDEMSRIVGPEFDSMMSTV

[8] = Antiproliferative activity against human U373MG cells for 72 hrs by cyquant assay; type: functional, cell-based, U-373MG ATCC; details: U373 MG; in short: as §4
U-251 [9] = test: Effect on SOCS3 expression in human U251MG cells at 5 uM after 0.5 to 24 hrs by immunoblot analysis; type: functional, cell-based; in short: as §3
MDA-MB-231 = test: Antiproliferative activity against human MDA-MB-231 cells for 72 hrs by cyquant assay; type: functional, cell-based; details: MDA-MB-231, 72 h; in short: as §4
MCF7 = test: Anticlonogenic activity against human MCF7 cells for 72 hrs measured after 4 weeks by crystal-violet staining based assay; type: functional, cell-based
In short: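 Single-cell seeding at 250 cells per well; cells treated once the next day for 72 h with 0–5 μM compound, then grown until large colonies were visible (NIH3T3 1 week, MDA-MB-231 and U251MG 2 weeks, MCF-7 4 weeks). Colonies stained with crystal violet for 4 h, imaged and counted.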

[10] = molecular target: T1, Signal transducer and activator of transcription 3; test: Binding affinity to Stat3 (unknown origin) by NMR analysis
[11] = Antiproliferative activity against human Glioma (G10) patient derived xenograft cells at 5 uM after 72 hrs by cyquant assay; type: functional, Glioma cell
[12] = molecular target: T1, Signal transducer and activator of transcription 3; test: Inhibition of Stat3 activity in human U251MG cells assessed as phosphorylated Stat3 level at 5 uM by immunoblot analysis; type: cell-based; details: U-251, TDE = time-dependent effect
SF-295 = test: Anticlonogenic activity against human SF295 cells for 72 hrs by crystal-violet staining based assay; type: functional, cell-based
[13] = molecular target: T1, Signal transducer and activator of transcription 3; test: Inhibition of Stat3 dimer DNA binding activity in human U251MG cells nuclear extract at 5 uM by EMSA using radiolabeled probe hSIE; type: cell-based; details: U-251, TDE = time-dependent effect; in short: as §2
Glioma cell [14] = test: Effect on cell morphology in human Glioma (G22) patient derived xenograft cells assessed as 3D spheroids formation at 5 uM for 24 hrs measured after 48 hrs by inverted fluorescence microscope analysis; type: functional; in short: as §1
[15] = molecular target: T1, Signal transducer and activator of transcription 3; test: Inhibition of Stat3 activity in human glioma (G22) patient-derived mouse xenograft cells assessed as phosphorylated Stat3 level at 5 uM after 3 hrs by immunoblot analysis
In short: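 Cultured G22 glioma patient-derived mouse xenograft cells (DMEM, 5–10% heat-inactivated FBS) treated with 5 μM compound for 0–24 h. Whole-cell lysates immunoblotted for pStat3, Stat3, GAPDH.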

[16] = Antiproliferative activity against human SF295 cells for 72 hrs by cyquant assay; type: functional, cell-based; details: SF-295, 72 h; in short: as §4
[17] = molecular target: T2, Signal transducer and activator of transcription 1 (Mus musculus); test: Inhibition of Stat1 dimer DNA binding activity in EGF-stimulated mouse NIH3T3 nuclear extract expressing human EGFR assessed as residual activity at 5 uM preincubated for 30 mins followed by addition of radiolabeled probe hSIE for 30 mins by EMSA

inhibition [1]	inhibition [4]	inhibition [7]	pIC50 (MDA-MB-231)	Activity [10]	inhibition [12]	inhibition [13]	inhibition [15]	Activity [17] [%]	SMILES	inhibition (U-251 [2])	Activity (Glioma cell [3])	Activity (U-251 [5])	inhibition at 5 µM [6] [%]	pIC50 [8]	Activity (U-251 [9])	Activity (MCF7)	inhibition (INH) [11] [%]	Activity (SF-295)	Activity (Glioma cell [14])	pIC50 [16]
inactive	Active	inactive	5.19	Dose-dependent effect	tde	tde	Active	36	C/C=C(\C)C(=O)OCC1=C2/C(=C\[C@@]3(C)CC[C@](O)(O3)[C@H](C)C[C@@H]2O)OC1=O	Active	Active	inactive	90	5.19	inactive	Dose-dependent effect	45	Dose-dependent effect	Active	5.02
inactive	Active	inactive	5.74	Dose-dependent effect	tde	tde	Active	68	C/C=C(\C)C(=O)O[C@H]1C[C@@H](C)[C@]2(O)CC[C@](C)(/C=C3/OC(=O)C(COC(C)=O)=C31)O2	Active	Active	inactive	90	5.46	inactive	Dose-dependent effect	45	Dose-dependent effect	Active	5.12
inactive	Active	inactive	5.18	Dose-dependent effect	tde	tde	Active	49	C/C=C(\C)C(=O)O[C@H]1C[C@@H](C)[C@]2(OC)CC[C@](C)(/C=C3/OC(=O)C(COC(C)=O)=C31)O2	Active	Active	inactive	90	5.18	inactive	Dose-dependent effect	45	Dose-dependent effect	Active	5.09
